Key:
[1] = target: T1, Mineralocorticoid receptor (Rattus norvegicus) (UniProt P22199); test: Binding affinity expressed as the percent inhibition of 2x10E-9 M [3H]aldosterone binding to the renal mineralocorticoid receptor by the presence of competing steroid (8x10E-8 M).
T1 sequence (whole entry): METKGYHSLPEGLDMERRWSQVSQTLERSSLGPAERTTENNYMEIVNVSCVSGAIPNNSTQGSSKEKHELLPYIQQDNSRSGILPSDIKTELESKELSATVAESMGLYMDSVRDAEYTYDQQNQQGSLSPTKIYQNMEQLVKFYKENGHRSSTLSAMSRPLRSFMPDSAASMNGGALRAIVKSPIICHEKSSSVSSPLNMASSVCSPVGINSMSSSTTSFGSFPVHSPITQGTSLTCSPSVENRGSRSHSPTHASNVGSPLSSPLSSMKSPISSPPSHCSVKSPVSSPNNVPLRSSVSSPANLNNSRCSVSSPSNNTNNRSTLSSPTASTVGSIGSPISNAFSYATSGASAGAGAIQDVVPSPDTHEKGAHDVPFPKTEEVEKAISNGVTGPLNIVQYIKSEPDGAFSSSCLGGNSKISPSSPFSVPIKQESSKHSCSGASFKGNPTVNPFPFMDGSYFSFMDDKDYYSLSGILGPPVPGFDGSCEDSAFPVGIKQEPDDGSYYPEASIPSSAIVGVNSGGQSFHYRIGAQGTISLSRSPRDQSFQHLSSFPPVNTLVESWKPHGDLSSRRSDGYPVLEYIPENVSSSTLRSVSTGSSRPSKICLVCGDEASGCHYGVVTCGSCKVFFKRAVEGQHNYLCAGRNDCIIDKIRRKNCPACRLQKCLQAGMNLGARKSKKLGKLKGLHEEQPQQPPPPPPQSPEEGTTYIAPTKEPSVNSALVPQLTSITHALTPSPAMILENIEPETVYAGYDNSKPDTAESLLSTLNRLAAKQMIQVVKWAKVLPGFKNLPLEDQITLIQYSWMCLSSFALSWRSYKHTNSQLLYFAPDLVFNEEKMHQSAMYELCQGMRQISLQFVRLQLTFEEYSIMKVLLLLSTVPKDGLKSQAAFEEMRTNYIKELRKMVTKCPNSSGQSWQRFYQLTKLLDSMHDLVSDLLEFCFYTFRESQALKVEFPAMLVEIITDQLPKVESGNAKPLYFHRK
Procedure, shortened: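 Washed kidney slices from adrenalectomized rats incubated with 2 × 10^-9 M [3H]aldosterone plus 8 × 10^-8 M competing 18-hydroxy steroid and 2 × 10^-8 M dexamethasone, pH 7.2 Tris/phosphate saline buffer with Mg, Ca, dextrose. Homogenized; high-speed supernatant treated with charcoal-dextran to strip free ligand. Bound label counted as cpm/mg protein, nonspecific at 2 × 10^-7 M unlabeled aldosterone. Value is % inhibition; Student's t test vs 0%.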

[2] = target: T1, Mineralocorticoid receptor (Rattus norvegicus); test: Mineralocorticoid activity in vivo expressed as a ratio (M/DOCA) of the urinary sodium/potassium excretion transformations after deoxy-corticosterone acetate treatment.; assay type: functional, organism-based; details: Urine
Procedure, shortened: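 Saline-loaded (2.5 mL) adrenalectomized rats given 12 μg DOCA s.c. in oil plus test steroid 2.4 mg/animal s.c. in corn oil. Urine collected 4 h in metabolism cages, then voided by suprapubic pressure. Na and K measured by flame photometry as log(Na × 10/K). Ratio to DOCA-only controls (M/DOCA); >1.23 taken as antagonism, <0.85 as agonism.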

Compound | Percent inhibition of [3H]aldosterone binding [1] | Ratio [2]
CC(=O)OCC1(O)OCC23CC[C@H]4[C@@H](CC[C@H]5CC(=O)CCC54C)[C@@H]2CCC13 (stereo partly specified) | 20 | 0.8
C[C@H]1OC(=O)C23CCC4C(CC=C5CC(O)CCC54C)C2CCC13 (stereo partly specified) | 12.5 | 0.72
CC12CCC(=O)C[C@@H]1CC[C@H]1[C@@H]3CCC4C(O)(CO)OCC43CC[C@@H]12 (stereo partly specified) | 3 | 0.69
C[C@]12CCC(=O)C[C@@H]1CC[C@@H]1[C@@H]2CC[C@]23COC(O)(CO)[C@H]2CC[C@@H]13 (stereo partly specified) | 32 | 0.78
C[C@H]1OC(=O)C23CC[C@H]4[C@@H](CC[C@H]5CC(O)CCC54C)[C@@H]2CCC13 (stereo partly specified) |  | 0.61
CC1(O)OCC23CC[C@H]4[C@@H](CC[C@H]5CC(O)CCC54C)[C@@H]2CCC13 (stereo partly specified) | 30 | 0.92
C[C@@H](O)C1CC[C@H]2[C@@H]3CC[C@H]4CC(=O)CCC4(C)[C@H]3CCC12CO (stereo partly specified) | 13 | 1.03
C[C@@H](O)C1CC[C@H]2[C@@H]3CC[C@H]4CC(O)CCC4(C)[C@H]3CCC12CO (stereo partly specified) | 23.5 | 0.72
C[C@H]1OC(=O)[C@]23CC[C@H]4[C@@H](CC[C@H]5CC(=O)CC[C@@]54C)[C@@H]2CC[C@H]13 | 0 | 0.87
CC(=O)OCC1(O)OC[C@]23CC[C@H]4[C@@H](CC[C@H]5C[C@@H](O)CC[C@@]54C)[C@@H]2CC[C@H]13 (stereo partly specified) |  | 0.83
CC1(O)OC[C@]23CC[C@H]4[C@@H](CCC5C[C@@H](O)CC[C@@]54C)[C@@H]2CC[C@H]13 (stereo partly specified) |  | 0.91
CC(=O)OCC12CC[C@H]3[C@@H](CC[C@H]4CC(O)CCC43C)[C@@H]1CCC2C(C)=O (stereo partly specified) | 0 | 0.99
CC(=O)OCC1(O)OC[C@]23CC[C@H]4[C@@H](CC[C@H]5CC(=O)CC[C@@]54C)[C@@H]2CC[C@H]13 (stereo partly specified) | 20 | 0.96
C[C@]12CC[C@H](O)C[C@@H]1CC[C@@H]1[C@@H]2CC[C@]23COC(O)(CO)[C@H]2CC[C@@H]13 (stereo partly specified) | 19.5 | 1.06
CC12CCC(O)CC1=CCC1C2CCC23COC(O)(CO)C2CCC13 (stereo unspecified) | 3.5 | 0.71
C[C@@H](O)[C@H]1CC[C@H]2[C@@H]3CC[C@H]4CC(=O)CC[C@]4(C)[C@H]3CC[C@]12CO | 6.5 | 0.43
CC(=O)OC[C@]12CC[C@H]3[C@@H](CC[C@H]4CC(=O)CC[C@@]43C)[C@@H]1CC[C@@H]2C(C)=O | 0 | 1.08
CC12CCC(O)C[C@@H]1CC[C@H]1[C@@H]3CCC4C(O)(CO)OCC43CC[C@@H]12 (stereo partly specified) | 0 | 0.96
CC(=O)OCC1(O)OCC23CC[C@H]4[C@@H](CC[C@H]5CC(O)CCC54C)[C@@H]2CCC13 (stereo partly specified) | 0 | 1.1
CC1(O)OCC23CC[C@H]4[C@@H](CC[C@H]5CC(=O)CCC54C)[C@@H]2CCC13 (stereo partly specified) | 8.3 | 0.91
CC(=O)OC[C@]12CC[C@H]3[C@@H](CC[C@H]4C[C@@H](O)CC[C@@]43C)[C@@H]1CC[C@@H]2C(C)=O | 14.2 | 1.13
CC(=O)OCC1(O)OCC23CCC4C(CC=C5CC(O)CCC54C)C2CCC13 (stereo unspecified) | 7 | 0.55
CC1(O)OCC23CCC4C(CC=C5CC(O)CCC54C)C2CCC13 (stereo unspecified) | 10.1 | 0.5
CC1(O)OC[C@]23CC[C@H]4[C@@H](CC[C@H]5CC(=O)CC[C@@]54C)[C@@H]2CC[C@H]13 (stereo partly specified) | 0 | 1.01
C[C@H]1OC(=O)C23CC[C@H]4[C@@H](CC[C@H]5CC(=O)CCC54C)[C@@H]2CCC13 (stereo partly specified) | 10.5 | 0.96

The next lines start with the values.

Percent inhibition of [3H]aldosterone binding [1] | Ratio [2] | Compound
5 | 0.89 | C[C@@H](O)C1CCC2C3CC=C4CC(O)CCC4(C)C3CCC21CO (stereo partly specified)
29.5 | 0.54 | CC12CCC(=O)C=C1CCC1C2CCC23COC(O)(CO)C2CCC13 (stereo unspecified)
10.5 | 1.16 | CC(=O)OC[C@]12CC[C@H]3[C@@H](CC[C@H]4CC(=O)CC[C@@]43C)[C@@H]1CC[C@@H]2[C@@H](C)O
65 | 1.32 | C[C@H]1OC(=O)C23CCC4C(CCC5=CC(=O)CCC54C)C2CCC13 (stereo partly specified)
13 | 1.16 | CC(=O)OCC12CCC3C(CCC4=CC(=O)CCC43C)C1CCC2[C@@H](C)O (stereo partly specified)
34 | 0.71 | CC(=O)OCC1(O)OCC23CCC4C(CCC5=CC(=O)CCC54C)C2CCC13 (stereo unspecified)
34.3 | 1.33 | C[C@@H](O)C1CCC2C3CCC4=CC(=O)CCC4(C)C3CCC21CO (stereo partly specified)
34.5 | 0.76 | CC1(O)OCC23CCC4C(CCC5=CC(=O)CCC54C)C2CCC13 (stereo unspecified)
0 | 1.1 | CC(=O)OCC12CC[C@H]3[C@@H](CC[C@H]4CC(=O)CCC43C)[C@@H]1CCC2C(C)=O (stereo partly specified)
0 | 1.95 | CC(=O)OCC12CCC3C(CC=C4CC(O)CCC43C)C1CCC2C(C)=O (stereo unspecified)
17 | 0.93 | CC(=O)OCC12CC[C@H]3[C@@H](CC[C@H]4CC(=O)CCC43C)[C@@H]1CCC2[C@@H](C)O (stereo partly specified)
25.5 | 1.19 | CC(=O)OCC12CCC3C(CCC4=CC(=O)CCC43C)C1CCC2C(C)=O (stereo unspecified)
